Compounds with a hit are over-represented: about 2.2% of the library has one in this group of screens.
HIV Env fusion – blocks HIV Env-driven cell-cell fusion | HeLa-JRFL Env/CEM21 cell fusion, luciferase | inhibition, % at 12.3 µM | 360,000 compounds, 1.1% hits | AID 651610;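 active = mean replicate inhibition score of at least 50 and every replicate individually at or above 50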
PvdQ inh – blocks Pseudomonas aeruginosa PvdQ acylase activity. 340,000 compounds, 0.063% hits. inhibition, % at 10 µM. AID 488965. purified PvdQ acylase, fluorescence plate reader; in the data active = inhibition above about 30%, passing the limit was not always enough
FN deposit inh – fibronectin deposition inhibition; AID 743247; 350,000 compounds, 0.086% hits; AH1F fibroblasts, Alexa488-fibronectin deposition fluorescence, overnight; inhibition, % at 12.6 µM;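 active = mean inhibition across replicates of 30% or more, regardless of how many single replicates reach that level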
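Assay system: AH1F fibroblasts / Quantity: 10000 cells per well / Medium: DMEM plus 2% serum, read in PBS / Reagent: labelled fibronectin 24 nM / Dosing: single dose, pinned / Times: 1 h cell attachment, overnight exposure to compound and label / Signal: fluorescence, ex 485 nm, em 525 nm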
PDI inh – PDI (human) enzyme inhibition; inhibition, % at 10 µM; P07237; AID 588391; PDI insulin aggregation turbidity, A650, 90 min; 350,000 compounds, 0.052% hits;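 active = mean inhibition across replicates of 30% or more, whatever share of single replicates reach that level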
Target sequence (P07237 whole entry, looked up): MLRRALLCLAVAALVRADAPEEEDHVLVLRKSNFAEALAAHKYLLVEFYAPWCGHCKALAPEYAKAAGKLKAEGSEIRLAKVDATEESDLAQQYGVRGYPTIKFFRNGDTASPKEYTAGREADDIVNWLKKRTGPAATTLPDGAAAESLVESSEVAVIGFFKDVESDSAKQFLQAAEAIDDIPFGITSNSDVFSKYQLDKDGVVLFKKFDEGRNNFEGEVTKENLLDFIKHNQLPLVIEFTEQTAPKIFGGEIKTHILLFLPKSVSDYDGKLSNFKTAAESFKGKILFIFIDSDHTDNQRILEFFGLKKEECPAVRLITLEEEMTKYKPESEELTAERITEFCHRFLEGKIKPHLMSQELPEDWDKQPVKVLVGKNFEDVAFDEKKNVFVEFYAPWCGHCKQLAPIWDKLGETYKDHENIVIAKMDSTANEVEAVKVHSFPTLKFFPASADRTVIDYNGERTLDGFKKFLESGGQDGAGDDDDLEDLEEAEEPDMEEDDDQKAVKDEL
ERp5 block – blocks human ERp5 reductase activity on insulin; Q15084; ERp5 insulin aggregation, absorbance 650 nm, 90 min; inhibition, % at 9.99 µM; 350,000 compounds, 0.05% hits;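 active = mean replicate inhibition above about 25%, with every replicate also reaching it, limit read from the data, passing the limit was not always enough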
Ecoli rRNA inh – inhibitors of bacterial rRNA selective over humanized ribosomes; E. coli WT GFP vs humanized-ribosome RFP mutants, fluorescence, 24 h; hits give low values; DMSO median 0, no signal -100; GFP signal change (wild-type ribosome), % (concentration not given with the values); 350,000 compounds, 1.6% hits;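 active = significant combined selectivity score with lowered wild-type GFP, culture density cut under 30%, mutant RFP and density less affected; inactive = any of these conditions unmet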
Large screens that a line does not name were inactive; [ ] = remark or other dose.

Cc1ccc(O)c(-c2cc(C(=O)Nc3ccc(S(=O)(=O)Nc4nccc(C)n4)cc3)[nH]n2)c1	Ecoli rRNA inh -29
Cc1ccc(NC2=C/C(=N/S(=O)(=O)c3cccs3)c3ccccc3C2=O)cc1	HIV Env fusion 74 (no result: Ecoli rRNA inh)
CCN(CC)CCCNc1nc(-c2ccccc2)nc2ccccc12	none (no result: ERp5 block, Ecoli rRNA inh)
Oc1cccc(/C=N/Nc2cccc3cccnc23)c1	Ecoli rRNA inh -35
COc1ccc(CN(C)C(=S)Nc2ccc(OC(F)F)cc2)cc1	none
CCOc1ccc(-n2c(-c3ccccc3)c[n+]3c2CCCCC3)cc1	Ecoli rRNA inh -43
O=C(Nc1nnc(C2=COCCO2)o1)c1ccc(S(=O)(=O)N2CCCC2)cc1	none
C[C@@H]1CCCCO[C@H](CN(C)C(=O)CCCN(C)C)[C@@H](C)CN([C@H](C)CO)C(=O)c2cc(NC(=O)C3CCCCC3)ccc2O1	none (no result: PvdQ inh, FN deposit inh, PDI inh)
CCC(C)N(CCNC(=O)c1ccc2c(c1)NC(=O)c1ccccc1S2)C1CCCCC1 (configuration not stated)	HIV Env fusion 79
CO[C@@H]1CN(C)C(=O)c2ccc(NC(=O)c3ccc(Oc4ccccc4)cc3)cc2OC[C@@H](C)N(C(C)=O)C[C@H]1C	none (no result: HIV Env fusion, PvdQ inh, PDI inh, ERp5 block)
CCCCOc1ccc(C(=O)NCCN2CCC(n3c(=O)[nH]c4ccccc43)CC2)cc1	Ecoli rRNA inh -45 (no result: PvdQ inh, PDI inh)
COCCOC(=O)N1C(=O)[C@@]2(c3cc(C#Cc4ccc(OC)cc4)ccc31)[C@H](c1ccc(O)cc1)N1[C@H](c3ccccc3)[C@H](c3ccccc3)OC(=O)[C@H]1[C@@H]2C(=O)N1CCCCCCC1	none (no result: PvdQ inh, FN deposit inh, PDI inh, ERp5 block, Ecoli rRNA inh)
CC1OC(Oc2c(-c3cc(O)c(O)c(O)c3)oc3cc(O)cc(O)c3c2=O)C(O)C(O)C1O (configuration not stated)	none (no result: HIV Env fusion, FN deposit inh, PDI inh)
O=C(C[C@@H]1C=C[C@@H](NC(=O)NC2CCCC2)[C@@H](CO)O1)NCc1ccc(F)cc1	none (no result: PvdQ inh, PDI inh)
C[C@@H]1CN([C@@H](C)CO)C(=O)Cc2cc(NC(=O)Nc3ccc4c(c3)OCO4)ccc2O[C@H]1CN(C)Cc1ccc(C(=O)Nc2ccccc2N)cc1	none (no result: PvdQ inh, PDI inh)
COc1ccc([C@@H]2[C@@H]3C(=O)N(C(C)(C)C)C(=O)[C@@H]3[C@]3(CC(C)C)C(=O)N(c4cccc(Br)c4)C(=O)N23)cc1	HIV Env fusion 90.1
CCCc1cc(C(=O)Nc2cc(C)nn2-c2ccccc2)no1	HIV Env fusion 60 (no result: PDI inh)
COC(=O)C1C(c2ccccc2)C(C(=O)O)C1c1ccccc1 (configuration not stated)	none
N#Cc1c(N)n(C2OC(CO)C(O)C2O)c2ncnc(N)c12 (configuration not stated)	HIV Env fusion 84, FN deposit inh 34
Cc1ccc2nc3n(c(=O)c2c1)-c1ncccc1C(=O)NC3Cc1ccccc1 (configuration not stated)	none (no result: HIV Env fusion, PvdQ inh)
O=S(=O)(NCc1cc(-c2ccc(Cl)cc2)no1)c1ccccc1	none (no result: ERp5 block, Ecoli rRNA inh)
COc1ccc2c3c(n(C)c2c1)[C@H](CO)N(C(=O)Cc1ccccn1)CC31CCN(CC2CCCCC2)CC1	none (no result: HIV Env fusion, PvdQ inh, FN deposit inh, PDI inh)
CCN(CC(=O)Nc1ccc(NC(C)=O)cc1)C(=O)/C=C/c1cn(-c2ccccc2)nc1-c1cccs1	Ecoli rRNA inh -18
CCCCn1nc2cc(C(=O)NCc3cc(C(F)(F)F)cc(C(F)(F)F)c3)ccc2c1OC	HIV Env fusion 63
Cc1ccc(S(=O)(=O)N2C[C@@H]3[C@H]4CC[C@H](C4)[C@@H]3[C@@H](C)[C@@H]2c2cn(Cc3ccccc3)c3ncccc23)cc1	none (no result: FN deposit inh)
COc1ccc2c(CC(=O)Nc3ccccc3N3CCOCC3)coc2c1	Ecoli rRNA inh -27
O=C(C[C@@H]1CC[C@@H](NC(=O)C2CCC2)[C@@H](CO)O1)NCCCN1CCOCC1	none (no result: PvdQ inh, PDI inh)
CNC(=S)c1cc(C(C)(C)C)c(O)c(C(C)(C)C)c1	Ecoli rRNA inh -20.6
C[C@@H]1CCCCO[C@H](CN(C)Cc2ccc(Cl)c(Cl)c2)[C@H](C)CN([C@@H](C)CO)C(=O)c2cc(NS(=O)(=O)c3ccccc3)ccc2O1	HIV Env fusion 57[16.7 µM] (no result: PvdQ inh, FN deposit inh, PDI inh)
COc1ccc(NC(=O)Nc2cccc3c2O[C@@H](CN(C)S(=O)(=O)c2ccc(OC)cc2)[C@@H](C)CN([C@@H](C)CO)C3=O)cc1	none (no result: PvdQ inh, FN deposit inh, PDI inh)
Cc1noc(C)c1S(=O)(=O)N(C)C[C@@H]1Oc2ccc(NS(=O)(=O)c3ccc(F)cc3)cc2C(=O)N([C@H](C)CO)C[C@@H]1C	none (no result: PvdQ inh, FN deposit inh, PDI inh, ERp5 block)
O=C(CSc1nc2ccccc2c(=O)n1Cc1ccc(F)cc1)NCc1cccs1	HIV Env fusion 62.5 (no result: FN deposit inh)
Nc1cccnc1Oc1ccccc1F	none
C[C@@H](NC(=O)C[C@@H]1C=C[C@H](NC(=O)C2CCC2)[C@H](CO)O1)c1ccccc1	none (no result: PvdQ inh, PDI inh)
O=C(O)c1ccc(Nc2nc(-c3ccc([N+](=O)[O-])cc3)nc3ccccc23)cc1	Ecoli rRNA inh -21.0
Cc1ccc(-n2cccc2/C=C2/C(=N)N3C(=NC2=O)SN=C3S(C)(=O)=O)cc1	none (no result: ERp5 block, Ecoli rRNA inh)
O=C(NCc1ccccc1F)[C@@H]1[C@@H](CO)[C@@H]2Cn3c(cccc3=O)[C@@H]2N1C(=O)CC1CC1	none (no result: HIV Env fusion, PvdQ inh, FN deposit inh, PDI inh)
c1ccc(CCc2nn3c(-c4ccncc4)nnc3s2)cc1	none (no result: HIV Env fusion, FN deposit inh, ERp5 block, Ecoli rRNA inh)
COc1cccc(C2Oc3ccccc3C3CC(c4cccs4)=NN32)c1 (configuration not stated)	Ecoli rRNA inh -29 (no result: PvdQ inh)
